Experimental data pooled from the literature.
Lines come from different studies, so protocols differ.
Target: Calcium/calmodulin-dependent protein kinase type 1D (CAMK1D, Homo sapiens, UniProt Q8IU85)

Structure (SMILES) | assay | conditions | quantity | value
Cn1cc(-c2cc(F)cc(N3CCn4c(cc5c4CCCC5)C3=O)c2CO)cc(Nc2ccc(N3CCN(C4COC4)CC3)cn2)c1=O | enzyme activity, inhibitor | 0.1 µM | inhibition | 15%
O=c1[nH]c2ccccc2n1C1CCN(Cc2ccc(-c3[nH]c4cc5ncnc5cc4nc3-c3ccccc3)cc2)CC1 | cell-free assay | 0.5 µM | remaining signal | 107%
Cn1cncc1[C@](O)(COc1ccc(C#N)cc1-c1ccc(OC(F)(F)F)cc1)c1ccc(C#N)cc1 | cell-free assay, competition with immobilised ligand | 1 µM | remaining binding | 100%
COc1ncccc1-c1cnn2ccc(N3CCN(C(=O)OC(C)C)CC3)nc12 | binding, competition with immobilised ligand | 1 µM | remaining binding | 100%
Cc1nn(C)cc1-c1nc2c(N3CCN(Cc4ccc(Cl)cc4)CC3)c(Cl)cnc2[nH]1 | binding, competition with immobilised ligand | 1 µM | remaining binding | 100%
Nc1ncc(-c2nc(N3CCOCC3)nc(N3CCOCC3)n2)c(C(F)F)n1 | binding, competition with immobilised ligand | 10 µM | remaining binding | 100%
N#CC1(c2ccccn2)CCN(Cc2cc(C(=O)O)c(=O)n3ccccc23)CC1 | cell-free assay, competition with immobilised ligand | 1 µM | remaining binding | 100%
CC(C)(C)c1cc(C=C(C#N)C#N)cc(Br)c1O | enzyme activity, inhibitor | 0.5 µM | remaining activity | 111%
